Reference: ChEMBL document CHEMBL1154734, “Small-sized human immunodeficiency virus type-1 protease inhibitors containing allophenylnorstatine to explore the S2' pocket” (J Med Chem, 2009)
≈ marks a conversion by molar mass, not a printed value.

Columns and labels:
[1] = test system: Human immunodeficiency virus; assay: Inhibition of recombinant HIV protease at 50 nM after 15 mins by fluorescence assay
Outline: (§1)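 Recombinant HIV-1 protease was assayed in MES–NaOH pH 5.5 with DTT, EDTA and NaCl, with inhibitor at 50 nM final (500 nM DMSO stock). The substrate was H-Lys-Ala-Arg-Val-Tyr-Phe(p-NO2)-Glu-Ala-Nle-NH2, and the reaction ran 15 min at 37 °C. It was stopped with 1 N HCl. The N-terminal fragment was quantified by RP-HPLC with fluorescence at ex 275/em 305 nm.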

[2] = test system: Human immunodeficiency virus 1; assay: Antiviral activity against HIV1 3B infected in human MT4 cells assessed as inhibition of virus-induced cytopathic effect after 5 days by MTT assay; format: functional, organism-based; details: Human immunodeficiency virus 1, 3B, MT4, 120 h
Outline: (§2)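 HIV-1 (IIIB or pNL4-3) inoculated into MT-4 cells. Cultures were treated with an equal volume of a 1% DMSO solution of compound at several concentrations plus 10% fetal bovine serum, then incubated 5 days at 37 °C in CO2, in triplicate. After MTT, optical density gave the percent cytopathic effect reduction. EC50 was fitted to a median-effect equation.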

[3] = test system: Human immunodeficiency virus 1; assay: Antiviral activity against HIV1 pNL4-3 infected in human MT4 cells assessed as inhibition of virus-induced cytopathic effect after 5 days by MTT assay; format: functional, organism-based; details: Human immunodeficiency virus 1, pNL4-3, MT4, 120 h; outline: as §2
[4] = target: Protease (Human immunodeficiency virus 1) (UniProt Q9YQ12); assay: Inhibition of HIV1 recombinant protease at 1 nM after 3 hrs by fluorescence assay
Protease (Human immunodeficiency virus 1), sequence (Q9YQ12 as listed by the source): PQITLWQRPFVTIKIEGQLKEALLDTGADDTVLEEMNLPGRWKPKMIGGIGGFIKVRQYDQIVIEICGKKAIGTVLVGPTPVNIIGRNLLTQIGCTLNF

[5] = target: Protease (Human immunodeficiency virus 1) (UniProt Q9YQ12); assay: Inhibition of HIV1 recombinant protease at 50 nM after 15 mins by fluorescence assay; outline: as §1
[6] = test system: Human immunodeficiency virus 1; assay: Antiviral activity against indinavir-resistant HIV1 harboring L10R/M46I/L63P/V82T/I84V mutant protease infected in human MT4 cells assessed as inhibition of virus-induced cytopathic effect after 5 days by MTT assay; format: functional, organism-based; details: Human immunodeficiency virus 1, MT4, 120 h
Outline: (§3)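 MT-4 cells inoculated with HIV-1 wild-type pNL4-3 or indinavir-resistant IND-R, then given an equal volume of compound in 1% DMSO at several concentrations with 10% fetal bovine serum. Incubated 5 days at 37 °C in CO2, in triplicate. MTT read-out by optical density gave percent cytopathic-effect reduction; EC50 was fitted to a median-effect equation.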

[7] = test system: Human immunodeficiency virus 1; assay: Fold resistance, ratio of EC50 for indinavir-resistant HIV1 harboring L10R/M46I/L63P/V82T/I84V mutant protease infected in human MT4 cells to EC50 for HIV1 pNL4-3 infected in human MT4 cells; format: functional; outline: as §3
Protease = Protease (Human immunodeficiency virus 1, UniProt Q9YQ12); assay: Inhibition of HIV1 recombinant protease after 15 mins by fluorescence assay
Protease, sequence (Q9YQ12 whole entry): as the sequence (Q9YQ12 as listed by the source) above

[8] = Aqueous solubility in 0.1% TFA after 30 mins by RP-HPLC analysis; format: physicochemical; details: 0.1% TFA in water
[9] = test system: Human immunodeficiency virus 1; assay: Ratio of EC50 for HIV1 pNL4-3 infected in human MT4 cells in presence of 50% human serum to EC50 for HIV1 pNL4-3 infected in human MT4 cells in absence of human serum; format: functional
Outline: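 HIV-1 pNL4-3 was inoculated into MT-4 cells, then test compound was added at several concentrations in 1% DMSO with 10% FBS. Cultures were incubated 5 days at 37 °C in CO2, in triplicate, and the cytopathic effect was read by MTT optical density. EC50 was fitted to a median-effect equation with and without 50% human serum. The serum binding effect is their ratio.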

[10] = test system: Human immunodeficiency virus 1; assay: Antiviral activity against HIV1 pNL4-3 infected in human MT4 cells assessed as inhibition of virus-induced cytopathic effect after 5 days by MTT assay in presence of 50% human serum; format: functional, organism-based; details: Human immunodeficiency virus 1, pNL4-3, MT4, 120 h
Outline: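 MT-4 cells were infected with wild-type HIV-1 (IIIB or pNL4-3) in the presence of 50% human serum. Compound was added at several concentrations from a 1% DMSO solution, and cells were incubated 5 days at 37 °C in triplicate. Cytopathic effect reduction was read by MTT optical density, and EC50 was derived from a median-effect equation fit.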

[11] = test system: Human immunodeficiency virus 1; assay: Antiviral activity against HIV1 pNL4-3 infected in human MT4 cells assessed as inhibition of virus-induced cytopathic effect after 5 days by MTT assay in absence of human serum; format: functional, organism-based; details: Human immunodeficiency virus 1, pNL4-3, MT4, 120 h; outline: as §2

Compound | inhibition [1] | inhibition [5] | Ki (Protease) | solubility at 0.5 h [8] | EC50 [2] | EC50 [3] | inhibition [4] | EC50 [6] | Ratio EC50 [7] | Ratio EC50 [9] | EC50 [10] | EC50 [11]
Cc1c(O)cccc1C(=O)N[C@@H](Cc1ccccc1)[C@H](O)C(=O)N1CSC(C)(C)[C@H]1C(=O)NC(C)(C)c1ccccc1 | 82% | – | – | – | 123 nM | – | – | – | – | – | – | –
Cc1ccccc1CNC(=O)[C@H]1N(C(=O)[C@@H](O)[C@H](Cc2ccccc2)NC(=O)c2cccc(O)c2C)CSC1(C)C | – | 99% | 0.031 nM | – | 33 nM | 60 nM | 72% | 100 nM | 1.7 | – | – | –
Cc1c(O)cccc1C(=O)N[C@@H](Cc1ccccc1)[C@H](O)C(=O)N1CSC(C)(C)[C@H]1C(=O)NCc1c(F)cccc1Cl | – | 97% | – | – | 32 nM | 25 nM | 50% | 157 nM | 6.3 | – | – | –
C=C(C)CNC(=O)[C@H]1N(C(=O)[C@@H](O)[C@H](Cc2ccccc2)NC(=O)COc2c(C)cc(N)cc2C)CSC1(C)C | – | 98% | – | 8480 µg/mL (≈ 14.9 mM) | – | – | 43% | – | – | 8.2 | 82 nM | 10 nM

Further lines, with some results ahead:

inhibition [1] | inhibition [5] | Ki (Protease) | solubility at 0.5 h [8] | Compound | EC50 [2] | EC50 [3] | inhibition [4] | EC50 [6] | Ratio EC50 [7] | Ratio EC50 [9] | EC50 [10] | EC50 [11]
– | 99% | 0.0024 nM | – | Cc1cccc(C)c1CNC(=O)[C@H]1N(C(=O)[C@@H](O)[C@H](Cc2ccccc2)NC(=O)c2cccc(O)c2C)CSC1(C)C | – | – | 82% | – | – | – | – | –
– | 98% | 0.19 nM | – | C=C(C)CNC(=O)[C@H]1N(C(=O)[C@@H](O)[C@H](Cc2ccccc2)NC(=O)c2cccc(O)c2C)CSC1(C)C | – | 17 nM | – | – | – | – | – | –
